From publication PMC2668213 (Journal of medicinal chemistry, 2008)

What was measured:
SERT [1] = assay: MicroPET baseline regional brain uptake in anesthetized cynomolgus monkeys; type: in vivo, cynomolgus monkey
[2] = Protein-bound tracer in plasma; type: in vivo, cynomolgus monkey; settings: range over the time points of the study
In short: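 Arterial plasma was sampled after injection of the fluorine-18 labelled test compound during a baseline microPET study in a cynomolgus monkey. Samples spanned 1 to 180 min post-injection. The percentage of tracer bound to plasma protein was determined at each time point. The same samples underwent radio-HPLC metabolite analysis.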

SERT [3] = assay: HRRT PET baseline study in awake rhesus monkey; type: in vivo

Compound	time of peak uptake, caudate (SERT [1]; anesthetized) [min]	time of peak uptake, cerebellum (SERT [1]; anesthetized)	time of peak uptake, medulla (SERT [1]; anesthetized) [min]	time of peak uptake, midbrain (SERT [1]; anesthetized) [min]	time of peak uptake, pons (SERT [1]; anesthetized) [min]	time of peak uptake, putamen (SERT [1]; anesthetized) [min]	time of peak uptake, thalamus (SERT [1]; anesthetized) [min]	time at which uptake ratios stabilize (SERT [1]; anesthetized cynomolgus monkey)	time at which washout from the SERT-rich brain regions begins (SERT [1]; anesthetized cynomolgus monkey)	time at which washout from the cerebellum begins (SERT [1]; anesthetized cynomolgus monkey)	percentage of protein-bound tracer in plasma [2]	time of peak uptake, caudate (SERT [3]; awake rhesus) [min]	time of peak uptake, cerebellum (SERT [3]; awake rhesus) [min]	time of peak uptake, medulla (SERT [3]; awake rhesus) [min]	time of peak uptake, midbrain (SERT [3]; awake rhesus) [min]	time of peak uptake, pons (SERT [3]; awake rhesus) [min]	time of peak uptake, putamen (SERT [3]; awake rhesus) [min]	time of peak uptake, thalamus (SERT [3]; awake rhesus) [min]	time of peak uptake in thalamus, putamen, midbrain, and caudate (SERT [3]; awake rhesus monkey)	time of peak uptake in the SERT-rich brain regions (SERT [1]; anesthetized cynomolgus monkey) [min]
O=C(OCC[18F])C1C2CCC(CC1c1cccc(/C=C\I)c1)N2 (stereo not drawn) [[^18F]1, 2β-Carbo(2-[^18F]fluoroethoxy)-3β-(3′-((Z)-2-iodoethenyl)phenyl)nortropane]	55	~ 27 min	35	45	45	45	45	~ 175 minutes	~ 65 minutes	~ 27 minutes	5.6 - 8.5%	45	45	35	45	85	45	45	~ 45 min	–
O=C(OCC[18F])C1C2CCC(CC1c1cccc(/C=C\Br)c1)N2 (stereo not drawn) [[^18F]2, 2β-Carbo(2-[^18F]fluoroethoxy)-3β-(3′-((Z)-2-bromoethenyl)phenyl)nortropane]	–	~ 30 min	–	–	–	–	–	–	–	–	–	–	–	–	–	–	–	–	–	55 to 65
O=C(OCCC[18F])C1C2CCC(CC1c1cccc(/C=C\Br)c1)N2 (stereo not drawn) [[^18F]4, 2β-Carbo(3-[^18F]fluoropropoxy)-3β-(3′-((Z)-2-bromoethenyl)phenyl)nortropane]	–	–	–	–	–	–	–	–	–	–	–	–	–	–	–	–	–	–	–	35 to 45
